These results are taken from ChEMBL document CHEMBL2062389, “Novel Cyclopropyl-Indole Derivatives as HIV Non-Nucleoside Reverse Transcriptase Inhibitors” (ACS Med Chem Lett, 2012).

SMILES strings stand for the structures.

Data set [1] concerns Human immunodeficiency virus 1. The experiment in a line: Antiviral activity against Human immunodeficiency virus 1 infected in human 293T cells assessed as inhibition of viral replication after 48 hrs by luminescence analysis. The class given is functional, organism-based. The settings on record: Human immunodeficiency virus 1, HEK-293T. The essentials:
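Single-cycle, nonreplicative phenotypic assay against wild-type HIV-1, using virus-like particles made with an HIV-1 retroviral vector system. Compounds incubated with 293T cells and VLPs for 48 h. Inhibition quantified by luminescence and reported as IC50 (μM).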

The nature of data set [2]: Cytotoxicity against human 293T cells after 48 hrs by colorimetric analysis. Format: cell-based. The settings on record: HEK-293T cells.

With `CCOC(=O)c1[nH]c2ccc(Cl)cc2c1C1(c2cccs2)CC1`, the IC50 – broadly, the concentration that gives 50% inhibition – in data set [1] worked out at 65 nM. Further, in data set [2], the cytotoxic concentration (CC50) (as a rule, the concentration that lowers cell viability or growth by half) at 48 h turned out to be 67.1 µM.
Regarding `O=C(O)c1[nH]c2ccc(Cl)cc2c1C1(c2ccccc2)CC1`, the IC50 in data set [1] came out at 28500 nM. In data set [2], the CC50 at 48 h is 92.3 µM.
`CCOC(=O)c1[nH]c2ccc(Cl)cc2c1C1(c2ccccc2)CC1`: the concentration for half-maximal inhibition (IC50) in data set [1] stood at 85 nM. Moreover, half-maximal cytotoxicity in data set [2] (CC50 at 48 h) was put at 30.3 µM.
As for `NC(=O)c1[nH]c2ccc(Cl)cc2c1C1(c2ccccc2)CC1`, in data set [1], the IC50 amounted to 96 nM. The compound further had a CC50 at 48 h in data set [2] of 14.2 µM.
For `CCOC(=O)c1[nH]c2ccc(Cl)cc2c1C1(C)CC1`, the 50% inhibitory concentration (IC50) in data set [1] stood at 2250 nM. Half-maximal cytotoxicity in data set [2] (CC50 at 48 h) was put at 44.3 µM.
On to `CCOC(=O)c1[nH]c2ccc(Br)cc2c1C1(c2ccccc2)CC1`, for which the IC50 in data set [1] is 66 nM. Further, the midpoint of cytotoxicity in data set [2], the CC50 at 48 h, lay at 24.5 µM.
On to `O=C(O)c1[nH]c2ccc(Cl)cc2c1C1(c2cccs2)CC1`, for which the IC50 in data set [1] came to 48200 nM. The compound further gave a CC50 at 48 h in data set [2] of 140 µM.
Take `NC(=O)c1[nH]c2ccc(Cl)cc2c1C1(c2cccs2)CC1`: the IC50 in data set [1] worked out at 121 nM. The same compound gave a CC50 at 48 h in data set [2] of 25.6 µM.
Take `OCc1[nH]c2ccc(Cl)cc2c1C1(c2ccccc2)CC1`: the IC50 in data set [1] is 8250 nM. The compound further displayed a 50% cytotoxic concentration (CC50) at 48 h in data set [2] of 34.1 µM.
With `OCc1[nH]c2ccc(Cl)cc2c1C1(c2cccs2)CC1`, in data set [1], the IC50 was 14400 nM. The compound also had a CC50 at 48 h in data set [2] of 36.6 µM.
For the compound `Cc1ccnc2c1NC(=O)c1cccnc1N2C1CC1` [NEVIRAPINE], in data set [1], the half-inhibitory concentration (IC50) is 87 nM.
